The list is not random: actives were taken first. Their share in the collection is about 1.1%.
Calpain2 inh – blocks pig calpain II enzyme activity | hit rate 0.37% among 220,000 | AID 1236 | inhibition, % at 16 µM | purified calpain II, fluorogenic peptide substrate, 30 min;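 active = inhibition above about 50%, limit read from the data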
p47phox inh – inhibitors of human p47phox binding; P14598; p47phox/p22phox peptide binding, fluorescence polarization, 2 h; inhibition, % at 24.7 µM; hit rate 0.53% among 220,000;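 active = inhibition above about 30%, limit read from the data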
Target sequence (P14598 whole entry, looked up): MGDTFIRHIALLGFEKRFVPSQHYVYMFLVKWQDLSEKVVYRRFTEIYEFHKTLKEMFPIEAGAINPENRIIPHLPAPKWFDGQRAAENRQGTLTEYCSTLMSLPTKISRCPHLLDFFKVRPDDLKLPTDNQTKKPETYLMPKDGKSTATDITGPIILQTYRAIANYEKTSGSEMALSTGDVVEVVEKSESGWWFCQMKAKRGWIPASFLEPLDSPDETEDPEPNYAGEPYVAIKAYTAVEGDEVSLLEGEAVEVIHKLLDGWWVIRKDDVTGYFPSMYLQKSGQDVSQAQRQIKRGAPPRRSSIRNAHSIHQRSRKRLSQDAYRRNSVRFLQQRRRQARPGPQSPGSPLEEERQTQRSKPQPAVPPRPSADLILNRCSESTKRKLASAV
Furin inhibitor – blocks human furin protease activity. purified furin, fluorogenic substrate cleavage. inhibition, % at 20 µM or 30 µM. hit rate 0.061% among 220,000; in the data active = inhibition above about 25%
RBBP9 inh – inhibitors of human serine hydrolase RBBP9; recombinant RBBP9, FP-Rh probe fluorescence polarization; inhibition, % at 7.94 µM; hit rate 0.2% among 220,000;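 active = inhibition above the campaign mean of all tested compounds plus 3 SD, cut at about 14% in these data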
Target sequence (O75884 whole entry, looked up): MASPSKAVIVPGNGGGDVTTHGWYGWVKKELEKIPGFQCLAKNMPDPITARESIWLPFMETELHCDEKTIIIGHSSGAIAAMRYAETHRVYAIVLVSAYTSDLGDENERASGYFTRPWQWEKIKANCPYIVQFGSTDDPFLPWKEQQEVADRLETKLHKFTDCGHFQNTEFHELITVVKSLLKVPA
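Controls: DMSO-treated enzyme wells and wells lacking RBBP9 | Material: RBBP9 protein | Technique: Fluorescence polarization | Replication: Single well per compound, no replicates | Buffer or medium: Tris-NaCl-Pluronic buffer, pH 8.0 | Timing: 30 min compound preincubation, 45 min probe labeling, 25 °C | Read-out basis: Percent inhibition from mP, scaled between DMSO and no-protein wells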
Of the large screens only hits and unclear results are named; the others gave an inactive call; ! = not active in a repeat.

Cc1c(C)n(CC(O)CN2CCOCC2)c2ccccc12 (stereo not drawn)	p47phox inh 65.7
CSCC[C@H](NC(=O)Nc1ccc(S(N)(=O)=O)cc1)C(=O)O	none
COC(=O)c1ccc(NC(=O)Cn2c(-c3nonc3N)nc3ccccc32)cc1	none
CCN(CC)S(=O)(=O)c1cccc(NC(=O)CSc2nnc(N)s2)c1	none
COCCCn1c2nc3ccccc3nc2c2c(=O)n(-c3ccccc3OC)cnc21	none
COC(=O)c1cc2c(-c3ccccc3)cc3ccccn3c-2c1C(=O)OC	p47phox inh 53.1
Nc1ccc(Br)c2c1C(=O)c1ccccc1C2=O	p47phox inh 37
NC1=C(Br)C(=O)c2ccccc2C1=O	none
CCCc1nc2c(nnn2Cc2ccccc2Cl)c(=O)[nH]1	none
Cc1cc(N2CCN(C)CC2)nc2ccc(NC(=S)NCc3cccs3)cc12	none
CC(C(=O)Nc1ccccc1Oc1ccccc1)c1ccccc1 (stereo not drawn)	Calpain2 inh 52
c1ccc2[nH]c(-c3ccncc3)nc2c1	p47phox inh 30!
O=C(NCc1cccs1)c1cccc(Nc2nc3ccc(Br)cc3[nH]2)c1	Calpain2 inh 55
O=C(NCCO)Nc1ccc2nc(-c3ccco3)c(-c3ccco3)nc2c1	RBBP9 inh 15.1
COc1ccc(C(CCNC(C)c2ccccc2)C(C)C)cc1 (stereo not drawn)	p47phox inh 42.2
CC(C)c1ccc(C(=O)NC(=S)NCc2cccnc2)cc1	Calpain2 inh 52.6
COc1cccc(C2=CC(c3ccc(OC)c(OC)c3OC)n3nnnc3N2)c1 (stereo not drawn)	none
Cc1nc(COC(=O)c2ccc(CO)cc2)cs1	none
CCOc1ccc(N2C(=O)c3ccc(C(=O)OCC(=O)N(CC)C4CCS(=O)(=O)C4)cc3C2=O)cc1 (stereo not drawn)	p47phox inh 44
CN1CCN(/N=C/c2ccc(N(c3ccccc3)c3ccccc3)cc2)CC1	p47phox inh 46
O=C1Nc2ccc(Cl)cc2C12Nc1ccccc1-c1nnc(SCc3ccccc3F)nc1O2 (stereo not drawn)	none
C(=N\Nc1ncnc2nc[nH]c12)/c1cccs1	none
Cc1ccccc1-n1c(SCC(=O)NCc2cccs2)nc2ccccc2c1=O	p47phox inh 30.4
Cc1cc(-c2n[nH]c(=S)n2Cc2ccccc2)cs1	p47phox inh 41
CC(C)c1ccc(C(N)=S)cc1	none
Cc1cc(C)cc(Nc2nc3c(S(=O)(=O)c4ccccc4)nnn3c3ccccc23)c1	p47phox inh 34
COc1ccc(CN(C)CC(=O)NC2CCCc3ccccc32)cc1OC (stereo not drawn)	none
COc1ccc(OC)c(N)c1	p47phox inh 106.3
O=C(Nc1ccccc1C(=O)NCc1ccc(Cl)cc1)c1ccco1	p47phox inh 31
Cc1ccccc1OCc1nc2ccccc2c(=O)n1/N=C/c1c[nH]c2ccccc12	none
CC(C)(C)c1ccc(C(=O)Nc2cccc([N+](=O)[O-])c2)cc1	Calpain2 inh 50
COc1cc(NC(=O)CCNS(=O)(=O)c2ccc3c(c2)CCC(=O)N3)cc(OC)c1	none
COc1ccc(S(=O)(=O)Nc2cc(C)c(O)cc2C(C)C)cc1	none
CCCCNC(=O)NNC(=O)COc1cccc(C)c1C	none
CCc1nnc(NC(=O)CCC(=O)N2CCN(C3CCCCC3)CC2)s1	none
Cn1nc(C(F)(F)F)c2cc(NC(=O)OCc3ccc(F)cc3)sc21	Calpain2 inh 89.5
CC(/C=C1\SC(=S)N(c2ccc(C(=O)O)cc2)C1=O)=C\c1ccccc1	Calpain2 inh 73.2
O=C1c2cccc3cccc(c23)C(=O)N1CCN1CCN(C(=S)Nc2ccccc2)CC1	none
CCc1oc2ccccc2c1C(=O)c1cc(Br)c(O)c(Br)c1	Calpain2 inh 55!
O=C(Nc1cccc(Cn2cccn2)c1)c1cc2c(s1)CCCC2	Furin inhibitor 26
C=CCSc1nnc(-c2ccncc2)n1-c1ccc(OCC)cc1	p47phox inh active
Cc1ccc2c(c1)CCCN2C(=O)c1c(C)noc1C	none
Cc1ccc(Cn2c(SCC(C)C)nc3c2c(=O)[nH]c(=O)n3C)cc1	none
O=C(Oc1ccc(Cl)c2cccnc12)N1CCCCC1	none
COc1ccc(C(=O)CSc2cc(C)nc3nc(C)nn23)cc1OC	p47phox inh 129
COc1ccccc1NC(=O)/C(=C/c1cccs1)NC(=O)c1ccco1	Calpain2 inh 55
COc1ccccc1-c1nc(-c2ccc(C)nc2OC)no1	none
CC1CCCN(C(=O)COc2ccc(Nc3ccccc3)cc2)C1 (stereo not drawn)	none
COc1cc(C(=O)NNC(=S)NCc2ccco2)cc(OC)c1OC	none
O=C(CSc1nc(-c2ccco2)cc(C(F)(F)F)n1)NCCCN1CCOCC1	none
CC(C)Nc1nnc(Sc2ccc(Cl)cc2[N+](=O)[O-])s1	Calpain2 inh 71
CCC(C)c1ccc(NC(=O)COC(=O)c2nc3nccc(C)n3n2)cc1 (stereo not drawn)	none
CCC(=O)Nc1ccc2ccccc2c1	none
Nc1ccc(NC(=O)c2ccccc2)c2c1C(=O)c1ccccc1C2=O	none
O=C(Nc1ccccc1)c1cc([N+](=O)[O-])ccc1Cl	p47phox inh 42 (no result: RBBP9 inh)
COC(=O)c1ccccc1N1CCS(=O)(=O)CC1	none
O=[N+]([O-])c1ccc(Nc2ccccc2)nc1	none
Cc1ccc(S(=O)(=O)NCC(=O)OCC(=O)Nc2ccccc2OC(F)F)cc1	none
COc1ccc(COC(=O)Nc2cc3c(C(F)(F)F)nn(C)c3s2)cc1	Calpain2 inh 61.6
CCN=C(Nc1ccc2c(c1)OCO2)SC1CC(=O)N(c2ccccc2F)C1=O (stereo not drawn)	p47phox inh 42.2
CCOC(=O)Cn1c(=O)cc(C)c2cccc(C)c21	Calpain2 inh 73.5
O=C(/C=C/c1ccc(F)cc1)N1CC[C@@]2(O)CCCC[C@H]2C1	none
COc1ccc(C(=O)Nc2nc3nccc(-c4ccccc4)n3n2)cc1	none
Cc1csc(SCC(=O)Nc2ccccc2[N+](=O)[O-])n1	none
CCN1CCN(C(c2cccs2)C(C)NS(=O)(=O)c2ccccc2)CC1 (stereo not drawn)	Calpain2 inh 56.8
Cc1[nH]c2ccccc2c1CCN(Cc1cccnc1)C(=S)Nc1cccc(F)c1	Calpain2 inh 61
COc1ccc(-c2cc(C(=O)N3CCCc4ccccc43)no2)cc1	Calpain2 inh 53
C/C(=N\NC(=O)c1[nH]c2c([N+](=O)[O-])cc(C)cc2c1-c1ccccc1)c1cccnc1	p47phox inh 35.3
CCOC(=O)c1cc2c(ccn2-c2ccc(F)cc2)n1CC(=O)NC(C)(C)C	none
O=C(Nc1ccc(Oc2ncnc3cc(Cl)ccc23)nc1)c1ccc(F)cc1	none
O=C1c2cccc3cccc(c23)C(=O)N1CCN1CCN(C(=S)Nc2ccc(Cl)cc2)CC1	Calpain2 inh 53.8, p47phox inh 32.0

Bioassay records deposited in PubChem BioAssay by several laboratories.
